Measurements taken from ChEMBL document CHEMBL1141859, “Synthesis and antimicrobial activity of 5-hydroxymethyl- 8-methyl-2-(N-arylimino)-pyrano[2,3-c]pyridine-3-(N-aryl)-carboxamides” (2005).
Values after ≈ are worked out from the molar mass of the structure shown.

Columns and labels:
Type in all cases: functional
[1] = tested on: Staphylococcus aureus; assay: Antibacterial activity against Staphylococcus aureus
Method in brief: (§1)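 Twofold serial broth dilution in tubes, triplicate. Ten tubes of seeded broth (2 mL each); compound added as a 1 mg/mL DMF solution to the first tube, then serially transferred. Bacteria inoculated at 2×10^5 cfu/mL and incubated at 37 °C for 18–24 h. MIC (µg/mL) read visually. DMF solvent, positive growth and standard drug controls run alongside.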

[2] = tested on: Escherichia coli; assay: Antibacterial activity against Escherichia coli; method in brief: as §1
[3] = tested on: Pseudomonas aeruginosa; assay: Antibacterial activity against Pseudomonas aeruginosa; method in brief: as §1
[4] = tested on: Proteus vulgaris; assay: Antibacterial activity against Proteus vulgaris; method in brief: as §1
[5] = tested on: Candida albicans; assay: Antifungal activity against Candida albicans
Method in brief: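 For Candida albicans: broth double-dilution in tubes, run in triplicate. Compound added as a 1 mg/mL DMF solution to the first of ten seeded-broth tubes (2 mL), then serially diluted by transfer. Fungal inoculum 5×10^5 cfu/mL; incubation at 30 °C for 48 h. MIC (µg/mL) by visual reading. Controls were DMF solvent, positive growth and standard drug.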

Row | Structure (SMILES) | MIC [1] [µg/mL] | MIC [2] [µg/mL] | MIC [3] [µg/mL] | MIC [4] [µg/mL] | MIC [5] [µg/mL]
1 | COc1cc(/N=c2\oc3c(C)ncc(CO)c3cc2C(=O)Nc2cccc(C)c2)cc(OC)c1 | 25 (≈ 54.4 µM) | 100 (≈ 218 µM) | 50 (≈ 109 µM) | 100 (≈ 218 µM) | 12.5 (≈ 27.2 µM)
2 | COc1ccc(NC(=O)c2cc3c(CO)cnc(C)c3o/c2=N\c2ccc(OC)c(OC)c2)c(OC)c1 | 25 (≈ 49.5 µM) | 50 (≈ 98.9 µM) | 50 (≈ 98.9 µM) | 50 (≈ 98.9 µM) | 50 (≈ 98.9 µM)
3 | Cc1cccc(/N=c2\oc3c(C)ncc(CO)c3cc2C(=O)Nc2ccccc2)c1 | 100 (≈ 250 µM) | 100 (≈ 250 µM) | 100 (≈ 250 µM) | 100 (≈ 250 µM) | 100 (≈ 250 µM)
4 | Cc1cccc(NC(=O)c2cc3c(CO)cnc(C)c3o/c2=N\c2ccc(C)c(C)c2)c1 | 50 (≈ 117 µM) | 25 (≈ 58.5 µM) | 12.5 (≈ 29.2 µM) | 50 (≈ 117 µM) | 12.5 (≈ 29.2 µM)
5 | Cc1ncc(CO)c2cc(C(=O)Nc3ccccc3)/c(=N/c3ccc(Oc4ccccc4)cc3)oc12 | 50 (≈ 105 µM) | 25 (≈ 52.4 µM) | 50 (≈ 105 µM) | 50 (≈ 105 µM) | 50 (≈ 105 µM)
6 | Cc1ccc(NC(=O)c2cc3c(CO)cnc(C)c3o/c2=N\c2ccc(Br)cc2)cc1 | 25 (≈ 52.3 µM) | 50 (≈ 105 µM) | 50 (≈ 105 µM) | 50 (≈ 105 µM) | 25 (≈ 52.3 µM)
7 | COc1cc(NC(=O)c2cc3c(CO)cnc(C)c3o/c2=N\c2ccc(C(N)=O)cc2)cc(OC)c1 | 50 (≈ 102 µM) | 50 (≈ 102 µM) | 50 (≈ 102 µM) | 50 (≈ 102 µM) | 25 (≈ 51.2 µM)
8 | CCOc1ccc(/N=c2\oc3c(C)ncc(CO)c3cc2C(=O)Nc2cccc(C)c2)cc1 | 50 (≈ 113 µM) | 50 (≈ 113 µM) | 25 (≈ 56.4 µM) | 50 (≈ 113 µM) | 50 (≈ 113 µM)
9 | O=C(O)c1cn(C2CC2)c2cc(N3CCNCC3)c(F)cc2c1=O [CIPROFLOXACIN] |  | 25 (≈ 75.4 µM) |  | 12.5 (≈ 37.7 µM) | 
10 | Cc1ccc(NC(=O)c2cc3c(CO)cnc(C)c3o/c2=N\c2ccc(Oc3ccccc3)cc2)cc1 | 50 (≈ 102 µM) | 50 (≈ 102 µM) | 50 (≈ 102 µM) | 50 (≈ 102 µM) | 12.5 (≈ 25.4 µM)
11 | Cc1ncc(CO)c2cc(C(=O)Nc3ccccc3)/c(=N/c3ccc4c(c3)OCO4)oc12 | 50 (≈ 116 µM) | 25 (≈ 58.2 µM) | 50 (≈ 116 µM) | 50 (≈ 116 µM) | 50 (≈ 116 µM)
12 | Cc1cccc(NC(=O)c2cc3c(CO)cnc(C)c3o/c2=N\c2ccccc2)c1 | 100 (≈ 250 µM) | 50 (≈ 125 µM) | 25 (≈ 62.6 µM) | 50 (≈ 125 µM) | 12.5 (≈ 31.3 µM)
13 | Cc1ccc(NC(=O)c2cc3c(CO)cnc(C)c3o/c2=N\c2ccc(Cl)c(Cl)c2)cc1 | 100 (≈ 214 µM) | 100 (≈ 214 µM) | 50 (≈ 107 µM) | 50 (≈ 107 µM) | 25 (≈ 53.4 µM)
14 | Cc1ccc(/N=c2\oc3c(C)ncc(CO)c3cc2C(=O)Nc2cccc(C)c2)cc1 | 50 (≈ 121 µM) | 50 (≈ 121 µM) | 50 (≈ 121 µM) | 50 (≈ 121 µM) | 50 (≈ 121 µM)
15 | CCc1ccc(NC(=O)c2cc3c(CO)cnc(C)c3o/c2=N\c2ccc3c(c2)OCO3)cc1 | 100 (≈ 219 µM) | 50 (≈ 109 µM) | 50 (≈ 109 µM) | 50 (≈ 109 µM) | 12.5 (≈ 27.3 µM)
16 | Cc1cc(C)cc(/N=c2\oc3c(C)ncc(CO)c3cc2C(=O)Nc2ccccc2C)c1 | 100 (≈ 234 µM) | 100 (≈ 234 µM) | 50 (≈ 117 µM) | 100 (≈ 234 µM) | 100 (≈ 234 µM)
17 | COc1ccc(/N=c2\oc3c(C)ncc(CO)c3cc2C(=O)Nc2cccc(C)c2)cc1OC | 50 (≈ 109 µM) | 50 (≈ 109 µM) | 100 (≈ 218 µM) | 100 (≈ 218 µM) | 50 (≈ 109 µM)
18 | Cc1ccc(/N=c2\oc3c(C)ncc(CO)c3cc2C(=O)Nc2ccccc2C)cc1C | 100 (≈ 234 µM) | 50 (≈ 117 µM) | 25 (≈ 58.5 µM) | 50 (≈ 117 µM) | 100 (≈ 234 µM)
